According to ChEMBL document CHEMBL2375313, “Synthesis, in vitro antitumor evaluation and DNA-binding study of novel tetrahydroquinolines and some derived tricyclic and tetracyclic ring systems” (Eur J Med Chem, 2013):

Legend:
Type in all cases: functional
DU-145 = assay: Cytotoxicity against human DU145 cells assessed as growth inhibition at 10 uM after 48 hrs by sulphorhodamine B assay; details: DU-145, 48 h, read-out: GI
In short: (§1)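 NCI-60 one-dose screen per the NCI Drug Evaluation Branch protocol. Cells given a single 10 µM concentration with 48 h continuous exposure. Growth estimated by sulphorhodamine B protein assay. Result expressed as percentage growth inhibition relative to untreated growth.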

UO-31 = assay: Cytotoxicity against human UO31 cells assessed as growth inhibition at 10 uM after 48 hrs by sulphorhodamine B assay; details: UO-31, 48 h, read-out: GI; in short: as §1
PC-3 = assay: Cytotoxicity against human PC3 cells assessed as growth inhibition at 10 uM after 48 hrs by sulphorhodamine B assay; details: PC-3, 48 h, read-out: GI; in short: as §1
SR = assay: Cytotoxicity against human SR cells assessed as growth inhibition at 10 uM after 48 hrs by sulphorhodamine B assay; details: read-out: GI; in short: as §1
[1] = Cytotoxicity against human EKVX cells assessed as growth inhibition at 10 uM after 48 hrs by sulphorhodamine B assay; details: read-out: GI; in short: as §1
SNB-19 = assay: Cytotoxicity against human SNB19 cells assessed as growth inhibition at 10 uM after 48 hrs by sulphorhodamine B assay; details: SNB-19, 48 h, read-out: GI; in short: as §1
SF-295 = assay: Cytotoxicity against human SF295 cells assessed as growth inhibition at 10 uM after 48 hrs by sulphorhodamine B assay; details: SF-295, 48 h, read-out: GI; in short: as §1
A549 = assay: Cytotoxicity against human A549 cells assessed as growth inhibition at 10 uM after 48 hrs by sulphorhodamine B assay; details: A549, 48 h, read-out: GI; in short: as §1
A498 = assay: Cytotoxicity against human A498 cells assessed as growth inhibition at 10 uM after 48 hrs by sulphorhodamine B assay; details: A498, 48 h, read-out: GI; in short: as §1
SK-OV-3 = assay: Cytotoxicity against human SKOV3 cells assessed as growth inhibition at 10 uM after 48 hrs by sulphorhodamine B assay; details: SK-OV-3, 48 h, read-out: GI; in short: as §1
MDA-MB-468 = assay: Cytotoxicity against human MDA-MB-468 cells assessed as growth inhibition at 10 uM after 48 hrs by sulphorhodamine B assay; details: MDA-MB-468, 48 h, read-out: GI; in short: as §1
HOP-92 = assay: Cytotoxicity against human HOP92 cells assessed as growth inhibition at 10 uM after 48 hrs by sulphorhodamine B assay; details: HOP-92, 48 h, read-out: GI; in short: as §1
MOLT-4 = assay: Cytotoxicity against human MOLT4 cells assessed as growth inhibition at 10 uM after 48 hrs by sulphorhodamine B assay; details: MOLT-4, 48 h, read-out: GI; in short: as §1
SK-MEL-2 = assay: Cytotoxicity against human SK-MEL-2 cells assessed as growth inhibition at 10 uM after 48 hrs by sulphorhodamine B assay; details: SK-MEL-2, 48 h, read-out: GI; in short: as §1
T47D = assay: Cytotoxicity against human T47D cells assessed as growth inhibition at 10 uM after 48 hrs by sulphorhodamine B assay; details: read-out: GI; in short: as §1
NCI-H23 = assay: Cytotoxicity against human NCI-H23 cells assessed as growth inhibition at 10 uM after 48 hrs by sulphorhodamine B assay; details: NCI-H23, 48 h, read-out: GI; in short: as §1
HT-29 = assay: Cytotoxicity against human HT-29 cells assessed as growth inhibition at 10 uM after 48 hrs by sulphorhodamine B assay; details: HT-29, 48 h, read-out: GI; in short: as §1
K562 = assay: Cytotoxicity against human K562 cells assessed as growth inhibition at 10 uM after 48 hrs by sulphorhodamine B assay; details: K562, 48 h, read-out: GI; in short: as §1
MCF7 = assay: Cytotoxicity against human MCF7 cells assessed as growth inhibition at 10 uM after 48 hrs by sulphorhodamine B assay; details: MCF7, 48 h, read-out: GI; in short: as §1
HL-60(TB) = assay: Cytotoxicity against human HL-60(TB) cells assessed as growth inhibition at 10 uM after 48 hrs by sulphorhodamine B assay; details: HL-60, 48 h, read-out: GI
In short: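 NCI-60 one-dose primary screen run to the Drug Evaluation Branch protocol. Cells are exposed to a single 10 µM concentration for 48 h continuously, and growth is read by SRB protein assay. Data are reported as percent growth of treated cells, expressed as % growth inhibition.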

NCI/ADR-RES = assay: Cytotoxicity against human NCI/ADR-RES cells assessed as growth inhibition at 10 uM after 48 hrs by sulphorhodamine B assay; details: read-out: GI; in short: as §1
SK-MEL-5 = assay: Cytotoxicity against human SK-MEL-5 cells assessed as growth inhibition at 10 uM after 48 hrs by sulphorhodamine B assay; details: SK-MEL-5, 48 h, read-out: GI; in short: as §1
HCT-116 = assay: Cytotoxicity against human HCT116 cells assessed as growth inhibition at 10 uM after 48 hrs by sulphorhodamine B assay; details: HCT-116, 48 h, read-out: GI; in short: as §1
NCI-H522 = assay: Cytotoxicity against human NCI-H522 cells assessed as growth inhibition at 10 uM after 48 hrs by sulphorhodamine B assay; details: NCI-H522, 48 h, read-out: GI; in short: as §1
M14 = assay: Cytotoxicity against human M14 cells assessed as growth inhibition at 10 uM after 48 hrs by sulphorhodamine B assay; details: M14, 48 h, read-out: GI; in short: as §1
OVCAR-4 = assay: Cytotoxicity against human OVCAR4 cells assessed as growth inhibition at 10 uM after 48 hrs by sulphorhodamine B assay; details: OVCAR-4, 48 h, read-out: GI; in short: as §1
UACC-62 = assay: Cytotoxicity against human UACC62 cells assessed as growth inhibition at 10 uM after 48 hrs by sulphorhodamine B assay; details: UACC-62, 48 h, read-out: GI; in short: as §1
RPMI-8226 = assay: Cytotoxicity against human RPMI8226 cells assessed as growth inhibition at 10 uM after 48 hrs by sulphorhodamine B assay; details: RPMI-8226, 48 h, read-out: GI; in short: as §1
SF-268 = assay: Cytotoxicity against human SF268 cells assessed as growth inhibition at 10 uM after 48 hrs by sulphorhodamine B assay; details: SF-268, 48 h, read-out: GI; in short: as §1
CAKI-1 = assay: Cytotoxicity against human Caki1 cells assessed as growth inhibition at 10 uM after 48 hrs by sulphorhodamine B assay; details: CAKI-1, 48 h, read-out: GI; in short: as §1
ACHN = assay: Cytotoxicity against human ACHN cells assessed as growth inhibition at 10 uM after 48 hrs by sulphorhodamine B assay; details: read-out: GI; in short: as §1
OVCAR-5 = assay: Cytotoxicity against human OVCAR5 cells assessed as growth inhibition at 10 uM after 48 hrs by sulphorhodamine B assay; details: OVCAR-5, 48 h, read-out: GI; in short: as §1
IGROV-1 = assay: Cytotoxicity against human IGROV1 cells assessed as growth inhibition at 10 uM after 48 hrs by sulphorhodamine B assay; details: IGROV-1, 48 h, read-out: GI; in short: as §1
Hs-578T = assay: Cytotoxicity against human Hs578T cells assessed as growth inhibition at 10 uM after 48 hrs by sulphorhodamine B assay; details: read-out: GI; in short: as §1
HCT-15 = assay: Cytotoxicity against human HCT15 cells assessed as growth inhibition at 10 uM after 48 hrs by sulphorhodamine B assay; details: HCT-15, 48 h, read-out: GI; in short: as §1
U-251 = assay: Cytotoxicity against human U251 cells assessed as growth inhibition at 10 uM after 48 hrs by sulphorhodamine B assay; details: U-251, 48 h, read-out: GI; in short: as §1
CCRF-CEM = assay: Cytotoxicity against human CCRF-CEM cells assessed as growth inhibition at 10 uM after 48 hrs by sulphorhodamine B assay; details: read-out: GI; in short: as §1
LOX IMVI = assay: Cytotoxicity against human LOXIMVI cells assessed as growth inhibition at 10 uM after 48 hrs by sulphorhodamine B assay; details: read-out: GI; in short: as §1
SNB-75 = assay: Cytotoxicity against human SNB75 cells assessed as growth inhibition at 10 uM after 48 hrs by sulphorhodamine B assay; details: SNB-75, 48 h, read-out: GI; in short: as §1
MDA-MB-435 = assay: Cytotoxicity against human MDA-MB-435 cells assessed as growth inhibition at 10 uM after 48 hrs by sulphorhodamine B assay; details: MDA-MB-435, 48 h, read-out: GI; in short: as §1
RXF 393 = assay: Cytotoxicity against human RXF393 cells assessed as growth inhibition at 10 uM after 48 hrs by sulphorhodamine B assay; details: RXF 393, 48 h, read-out: GI; in short: as §1

For `COc1ccc(-c2c(C#N)c(N)nc3c2CCCC3C)cc1` (stereo unspecified), the inhibition of growth at 10 µM (DU-145) was < 10%, the inhibition of growth at 10 µM (UO-31) was < 10% and the inhibition of growth at 10 µM (PC-3) was 16.2%. The inhibition of growth at 10 µM (SR) was 36.6%, the inhibition of growth at 10 µM [1] was < 10% and the inhibition of growth at 10 µM (SNB-19) was 11%. The inhibition of growth at 10 µM (SF-295) was < 10%, the inhibition of growth at 10 µM (A549) was 15.7% and the inhibition of growth at 10 µM (A498) was < 10%. The inhibition of growth at 10 µM (SK-OV-3) was < 10%, the inhibition of growth at 10 µM (MDA-MB-468) was 15.2% and the inhibition of growth at 10 µM (HOP-92) was 20%. The inhibition of growth at 10 µM (MOLT-4) was 21.3%, the inhibition of growth at 10 µM (SK-MEL-2) was < 10% and the inhibition of growth at 10 µM (T47D) was 41%. The inhibition of growth at 10 µM (NCI-H23) was 11%, the inhibition of growth at 10 µM (HT-29) was < 10% and the inhibition of growth at 10 µM (K562) was 28.4%. For the same compound, the inhibition of growth at 10 µM (MCF7) was 10%, the inhibition of growth at 10 µM (HL-60(TB)) was 11.7% and the inhibition of growth at 10 µM (NCI/ADR-RES) was 24.1%. The inhibition of growth at 10 µM (SK-MEL-5) was 14.5%, the inhibition of growth at 10 µM (HCT-116) was 15.7% and the inhibition of growth at 10 µM (NCI-H522) was 14.6%. For the same compound, the inhibition of growth at 10 µM (M14) was < 10%, the inhibition of growth at 10 µM (OVCAR-4) was 17.2% and the inhibition of growth at 10 µM (UACC-62) was 20%. The inhibition of growth at 10 µM (RPMI-8226) was 34.1%, the inhibition of growth at 10 µM (SF-268) was < 10% and the inhibition of growth at 10 µM (CAKI-1) was < 10%. The inhibition of growth at 10 µM (ACHN) was < 10%, the inhibition of growth at 10 µM (OVCAR-5) was < 10% and the inhibition of growth at 10 µM (IGROV-1) was < 10%. The inhibition of growth at 10 µM (Hs-578T) was < 10%, the inhibition of growth at 10 µM (HCT-15) was 25.3% and the inhibition of growth at 10 µM (U-251) was 20%. For the same compound, the inhibition of growth at 10 µM (CCRF-CEM) was 16.3%, the inhibition of growth at 10 µM (LOX IMVI) was 12.3% and the inhibition of growth at 10 µM (SNB-75) was 25.3%. The inhibition of growth at 10 µM (MDA-MB-435) was < 10% and the inhibition of growth at 10 µM (RXF 393) was 11.1%.
